From ChEMBL document CHEMBL3407438, “Discovery of potent, orally bioavailable, small-molecule inhibitors of WNT signaling from a cell-based pathway screen” (J Med Chem, 2015)
Active and inactive are the calls of the source. The rule behind the calls is not given here.

Key:
[1] = Drug metabolism in mouse liver microsome at 10 uM after 30 mins by LC-MS analysis; assay type: ADME; settings: liver microsomes, read-out: Drug metabolism
[2] = molecular target: Cytochrome P450 3A4 (Homo sapiens, UniProt P08684); assay: Inhibition of CYP3A4 (unknown origin); assay type: ADME
[3] = molecular target: Cytochrome P450 2D6 (Homo sapiens, UniProt P10635); assay: Inhibition of CYP2D6 (unknown origin); assay type: ADME
[4] = Inhibition of WNT signaling in human T-Rex HEK293 Tet-O cells harboring constitutively active deltaN-LRP6 after 4 days by luciferase reporter assay; assay type: cell-based; settings: HEK293, 96 h
How it was run: (§1)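 HEK293 T-Rex Tet-O cells stably carrying TCF-firefly luciferase-IRES-GFP reporter plus Tet-inducible cDNA (ΔN-LRP6, Dvl2, Axin-GID, ΔN-β-catenin or VP16-TCF4) introduced by FLP-FRT recombination; seeded from frozen at 40 000/well; day 3 compound added, eight concentrations 30 μM to 14 nM (final), with doxycycline hyclate; day 4 cells lysed, firefly luciferase luminescence read.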

[5] = Apparent permeability in human Caco2 cells after 2 hrs by LC-MS/MS analysis; assay type: ADME, cell-based, Caco-2; settings: caco-2, 2 h
[6] = molecular target: Cytochrome P450 2C9 (Homo sapiens, UniProt P11712); assay: Inhibition of CYP2C9 (unknown origin); assay type: ADME; settings: human
[7] = Drug metabolism in human liver microsome at 10 uM after 30 mins by LC-MS analysis; assay type: ADME; settings: liver microsomes, read-out: Drug metabolism
[8] = Inhibition of WNT signaling in human T-Rex HEK293 Tet-O cells harboring degradation resistant form of beta-catenin after 4 days by luciferase reporter assay; assay type: cell-based; settings: HEK293, 96 h; how it was run: as §1
[9] = Dissociation constant, pKa of the compound; assay type: physicochemical
[10] = Aqueous solubility of the compound; assay type: physicochemical; settings: buffer
[11] = molecular target: T1, Cytochrome P450 2C8 (Homo sapiens, UniProt P10632); assay: Inhibition of CYP2C8 (unknown origin); assay type: ADME
T1 sequence (P10632 whole entry): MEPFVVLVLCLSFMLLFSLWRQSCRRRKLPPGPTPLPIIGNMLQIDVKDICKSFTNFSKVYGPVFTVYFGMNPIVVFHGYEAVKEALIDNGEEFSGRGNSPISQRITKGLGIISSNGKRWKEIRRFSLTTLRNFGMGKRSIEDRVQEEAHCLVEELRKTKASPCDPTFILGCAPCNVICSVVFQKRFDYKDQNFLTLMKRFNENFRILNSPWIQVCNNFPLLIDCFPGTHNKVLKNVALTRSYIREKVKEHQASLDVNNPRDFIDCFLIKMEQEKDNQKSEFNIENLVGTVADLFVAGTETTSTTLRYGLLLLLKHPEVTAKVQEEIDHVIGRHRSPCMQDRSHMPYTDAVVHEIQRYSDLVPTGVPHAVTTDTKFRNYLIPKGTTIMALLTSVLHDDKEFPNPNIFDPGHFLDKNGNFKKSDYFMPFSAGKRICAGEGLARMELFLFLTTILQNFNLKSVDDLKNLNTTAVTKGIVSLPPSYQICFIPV

[12] = molecular target: T2, Cytochrome P450 1A2 (Homo sapiens, UniProt P05177); assay: Inhibition of CYP1A2 (unknown origin); assay type: ADME
T2 sequence (P05177 whole entry): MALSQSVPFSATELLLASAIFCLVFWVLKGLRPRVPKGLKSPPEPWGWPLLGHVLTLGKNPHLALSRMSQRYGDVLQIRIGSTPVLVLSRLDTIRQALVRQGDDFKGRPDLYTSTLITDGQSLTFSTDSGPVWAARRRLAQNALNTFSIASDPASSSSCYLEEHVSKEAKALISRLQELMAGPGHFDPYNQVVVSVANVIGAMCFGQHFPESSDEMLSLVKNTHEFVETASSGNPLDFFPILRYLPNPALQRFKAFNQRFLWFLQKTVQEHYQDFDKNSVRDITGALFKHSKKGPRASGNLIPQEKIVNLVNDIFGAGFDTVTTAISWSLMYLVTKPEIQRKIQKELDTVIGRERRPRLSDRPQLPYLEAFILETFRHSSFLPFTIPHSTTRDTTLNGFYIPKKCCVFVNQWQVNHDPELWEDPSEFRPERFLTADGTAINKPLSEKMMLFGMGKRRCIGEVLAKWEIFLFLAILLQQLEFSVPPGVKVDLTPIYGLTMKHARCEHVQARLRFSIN

[13] = molecular target: Voltage-gated inwardly rectifying potassium channel KCNH2 (Homo sapiens, UniProt Q12809); assay: Inhibition of human ERG
[14] = Cytotoxicity against human 7dF3 cells; assay type: cell-based
[15] = molecular target: Cytochrome P450 2C19 (Homo sapiens, UniProt P33261); assay: Inhibition of CYP2C19 (unknown origin); assay type: ADME
[16] = Inhibition of WNT signaling in human T-Rex HEK293 Tet-O cells harboring Dvl2 after 4 days by luciferase reporter assay; assay type: cell-based; settings: HEK293, 96 h; how it was run: as §1
[17] = Inhibition of WNT signaling in human 7dF3 cells preincubated at 20 uM for 2 hrs before beta-estradiol addition measured after 24 hrs by luciferase reporter assay; assay type: cell-based
[18] = Inhibition of WNT signaling in human T-Rex HEK293 Tet-O cells harboring constitutively active VP16-TCF in absence of beta-catenin after 4 days by luciferase reporter assay; assay type: cell-based; settings: HEK293, 96 h; how it was run: as §1
[19] = Inhibition of WNT signaling in human T-Rex HEK293 Tet-O cells harboring dominant negative form of Axin GSK3beta-interacting domain after 4 days by luciferase reporter assay; assay type: cell-based; settings: HEK293, 96 h; how it was run: as §1
[20] = cells; assay type: cell-based; settings: Homo sapiens, 7dF3

Cytochrome P450 3A4, sequence (P08684 whole entry): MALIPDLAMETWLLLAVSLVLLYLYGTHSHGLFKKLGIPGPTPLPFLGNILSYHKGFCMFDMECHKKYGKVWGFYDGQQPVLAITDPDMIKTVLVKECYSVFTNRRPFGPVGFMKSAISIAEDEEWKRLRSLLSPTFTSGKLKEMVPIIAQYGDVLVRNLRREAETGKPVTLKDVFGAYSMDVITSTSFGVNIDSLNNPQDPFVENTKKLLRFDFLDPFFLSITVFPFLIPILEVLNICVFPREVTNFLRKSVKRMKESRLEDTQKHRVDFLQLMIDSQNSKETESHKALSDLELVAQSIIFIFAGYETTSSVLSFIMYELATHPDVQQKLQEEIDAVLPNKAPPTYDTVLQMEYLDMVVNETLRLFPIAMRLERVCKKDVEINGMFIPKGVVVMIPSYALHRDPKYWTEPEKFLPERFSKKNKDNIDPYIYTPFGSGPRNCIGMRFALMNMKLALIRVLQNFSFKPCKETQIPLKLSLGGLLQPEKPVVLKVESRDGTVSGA
Cytochrome P450 2C9, sequence (P11712 whole entry): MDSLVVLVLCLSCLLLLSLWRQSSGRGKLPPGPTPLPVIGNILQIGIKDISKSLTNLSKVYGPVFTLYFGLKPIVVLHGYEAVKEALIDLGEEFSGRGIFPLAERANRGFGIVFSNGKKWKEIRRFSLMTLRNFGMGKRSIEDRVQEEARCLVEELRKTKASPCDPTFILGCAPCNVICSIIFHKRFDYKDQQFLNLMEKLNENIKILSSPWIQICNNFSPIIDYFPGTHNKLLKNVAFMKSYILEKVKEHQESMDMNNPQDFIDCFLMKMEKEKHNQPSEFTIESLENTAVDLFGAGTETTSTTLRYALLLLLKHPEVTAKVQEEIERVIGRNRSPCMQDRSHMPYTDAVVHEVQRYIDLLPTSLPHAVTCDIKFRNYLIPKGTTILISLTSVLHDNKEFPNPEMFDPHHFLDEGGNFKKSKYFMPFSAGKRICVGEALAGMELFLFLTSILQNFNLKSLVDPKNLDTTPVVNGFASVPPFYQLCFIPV
Cytochrome P450 2C19, sequence (P33261 whole entry): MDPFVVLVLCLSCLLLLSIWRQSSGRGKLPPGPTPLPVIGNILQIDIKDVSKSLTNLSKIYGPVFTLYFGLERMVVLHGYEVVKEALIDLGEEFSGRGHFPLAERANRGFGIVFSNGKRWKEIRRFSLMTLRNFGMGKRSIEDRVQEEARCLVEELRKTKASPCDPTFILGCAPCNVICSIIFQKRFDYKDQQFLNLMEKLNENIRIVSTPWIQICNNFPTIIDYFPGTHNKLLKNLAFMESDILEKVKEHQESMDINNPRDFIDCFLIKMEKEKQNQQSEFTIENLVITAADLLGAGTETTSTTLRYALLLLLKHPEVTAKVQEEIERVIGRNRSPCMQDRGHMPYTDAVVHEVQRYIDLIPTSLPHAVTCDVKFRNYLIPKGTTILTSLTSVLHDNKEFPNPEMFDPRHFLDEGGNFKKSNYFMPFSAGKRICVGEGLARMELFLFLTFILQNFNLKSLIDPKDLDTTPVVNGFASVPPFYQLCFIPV
Voltage-gated inwardly rectifying potassium channel KCNH2, sequence (Q12809 whole entry): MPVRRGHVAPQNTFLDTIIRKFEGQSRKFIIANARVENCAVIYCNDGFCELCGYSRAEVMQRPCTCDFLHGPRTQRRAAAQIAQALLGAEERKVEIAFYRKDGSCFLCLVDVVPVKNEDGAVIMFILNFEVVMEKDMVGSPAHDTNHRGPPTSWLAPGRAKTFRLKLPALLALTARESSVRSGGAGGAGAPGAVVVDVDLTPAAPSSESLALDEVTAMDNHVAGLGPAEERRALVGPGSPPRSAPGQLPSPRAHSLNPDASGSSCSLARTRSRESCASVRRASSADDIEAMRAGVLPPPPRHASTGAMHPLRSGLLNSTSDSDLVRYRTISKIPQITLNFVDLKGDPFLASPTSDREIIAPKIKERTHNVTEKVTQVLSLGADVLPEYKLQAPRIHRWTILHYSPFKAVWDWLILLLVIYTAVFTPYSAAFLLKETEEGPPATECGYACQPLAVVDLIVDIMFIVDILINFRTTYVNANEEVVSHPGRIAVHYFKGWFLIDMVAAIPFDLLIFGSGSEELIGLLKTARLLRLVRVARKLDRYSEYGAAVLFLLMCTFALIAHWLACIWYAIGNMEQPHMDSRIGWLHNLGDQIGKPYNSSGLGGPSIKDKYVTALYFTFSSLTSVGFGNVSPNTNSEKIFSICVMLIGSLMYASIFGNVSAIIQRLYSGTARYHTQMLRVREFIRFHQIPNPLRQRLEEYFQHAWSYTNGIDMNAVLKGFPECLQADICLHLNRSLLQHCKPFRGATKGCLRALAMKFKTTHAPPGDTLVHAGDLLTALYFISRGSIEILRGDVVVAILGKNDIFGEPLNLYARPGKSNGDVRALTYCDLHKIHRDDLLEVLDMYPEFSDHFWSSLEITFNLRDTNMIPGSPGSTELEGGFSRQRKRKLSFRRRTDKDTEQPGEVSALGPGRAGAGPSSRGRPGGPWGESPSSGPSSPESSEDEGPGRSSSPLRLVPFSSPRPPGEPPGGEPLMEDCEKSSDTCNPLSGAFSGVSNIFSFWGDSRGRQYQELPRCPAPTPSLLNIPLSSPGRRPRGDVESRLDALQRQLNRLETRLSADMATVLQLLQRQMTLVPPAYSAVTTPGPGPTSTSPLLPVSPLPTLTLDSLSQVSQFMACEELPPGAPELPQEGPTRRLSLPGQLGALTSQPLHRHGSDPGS
Cytochrome P450 2D6, sequence (P10635 whole entry): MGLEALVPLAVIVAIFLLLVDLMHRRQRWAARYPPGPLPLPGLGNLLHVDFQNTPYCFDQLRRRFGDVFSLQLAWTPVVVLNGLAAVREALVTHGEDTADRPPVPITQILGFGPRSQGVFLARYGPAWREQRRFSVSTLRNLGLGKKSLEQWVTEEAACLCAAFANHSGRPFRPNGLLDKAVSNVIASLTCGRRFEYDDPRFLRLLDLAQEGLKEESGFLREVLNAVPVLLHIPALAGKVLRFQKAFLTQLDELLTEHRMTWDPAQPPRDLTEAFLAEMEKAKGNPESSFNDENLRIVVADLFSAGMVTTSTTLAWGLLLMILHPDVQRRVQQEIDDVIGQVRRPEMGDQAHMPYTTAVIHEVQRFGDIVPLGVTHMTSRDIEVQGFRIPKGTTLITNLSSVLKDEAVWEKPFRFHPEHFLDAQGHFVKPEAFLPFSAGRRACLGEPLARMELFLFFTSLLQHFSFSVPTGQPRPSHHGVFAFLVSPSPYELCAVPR

NC(=O)C1CCN(c2c(Cl)cncc2Cl)CC1
metabolised at 0.5 h, 10 µM [1]: 41% | IC50 [2]: 7000 nM | inhibition (INH) [3]: Not Active | IC50 [4]: 910 nM | Papp [5]: 36 ×10⁻⁶ cm/s | inhibition (INH) [6]: Not Active | metabolised at 0.5 h, 10 µM [7]: 22% | IC50 [8]: 2730 nM | pKa [9]: 3.5 | solubility [10]: > 1000 µg/mL | inhibition (INH) [11]: Not Active | inhibition (INH) [12]: Not Active | IC50 [13]: > 10000 nM | Activity [14]: Non-toxic | inhibition (INH) [15]: Not Active | IC50 [16]: 1200 nM | inhibition [17]: Active | IC50 [18]: 7610 nM | IC50 [19]: 1500 nM | IC50 [20]: 1760 nM
